PubChem BioAssay
Values without a mark were called inactive. Results filed as inconclusive are left out. Calls of active or inactive are those of the source.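 Rule for the calls, unless noted: active = RAM network inhibition above 8.4% in each of two replicates, 3 SD over the compound average; inconclusive = above 8.4% inhibition in only one replicate; inactive = 8.4% inhibition or less in each replicate.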

How the values were obtained:
[1] = OD615 S. cerevisiae growth inhibition, permissive medium, pilot counter-assay, permissive growth control for S. cerevisiae lifespan shortening project (AID 705;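 active = growth inhibition above 25% in both replicates, a cutoff set 3 SD above the mean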); conditions: OD615, 24 h, at 10 µM, hits give high values
How it was run: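 System: S. cerevisiae with engineered DeaD lifespan system / Measured by: absorbance (optical density) at 615 nm / Read-out: reduction in yeast growth (OD615) / Times: 4 h cell pre-growth, 24 h exposure at 30 °C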

[2] = Restrictive medium S. cerevisiae growth inhibition, OD615, pilot screen of yeast lifespan reduction project, restrictive growth control (AID 706;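 active = growth inhibition above a set limit, 3 SD over mean compound inhibition, in both replicates, cut at about 43% in these data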;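 note: modified DeaD lifespan yeast strain shifted to restrictive glucose medium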); conditions: OD615, 48 h, at 10 µM, hits give high values
How it was run: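 System: Engineered S. cerevisiae DeaD strain | Buffer or medium: Glucose-based CSMM-D restrictive medium | Schedule: 4 h pre-incubation, 48 h exposure at 30 °C | Technique: Optical density at 615 nm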

[3] = viability gain of MRP-1-high H69AR cells under doxorubicin, pilot screen, MRP-1 activator project, CellTiter-Glo, duplicate (AID 807;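 active = viability increase at or above a cutoff of the median across tested compounds plus 3 SD, cut at about 8.5% in these data, passing the limit was not always enough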;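 note: compound pretreatment 18-22 h then 72 h combined with doxorubicin; 0% = doxorubicin alone and 100% = vehicle without doxorubicin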); conditions: H69AR viability with doxorubicin, CellTiter-Glo luminescence; at 10 µM; hits give high values
[4] = growth suppression of beta-catenin knockout HCT116, pilot screen, human colon tumor cells (AID 823;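 active = cell viability at or below a set limit in both duplicate runs, the limit being the all-compound median minus 4 SD, cut at about 23% in these data, passing the limit was not always enough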;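 note: 0% = wells killed by 20 µM Hyamine and 100% = untreated DMSO cell wells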); conditions: CellTiter-Glo, 60 h, at 10 µM, hits give low values
[5] = growth suppression of PTEN-deleted HCT116, pilot screen, cell-based, HCT116 clonal line, CellTiter-Glo (AID 824;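 active = viability at or below 27.92% in each of two runs, the all-compound median minus 4 SD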;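 note: 0% = 20 µM Hyamine control and 100% = vehicle cell control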); conditions: 60 h, at 10 µM, hits give low values
[6] = inhibitors of the yeast RAM network, pilot screen, dse1pr::URA3 reporter, 5-FOA selection (AID 869;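 active = inhibition over a set limit, the all-compound mean plus 3 SD, in both replicate runs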;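 note: 0% = DMSO wells with no growth and 100% = 10 µM 1-NA-PP1 with full growth; RAM network block rescues cells from 5-FOA so hits raise OD615 growth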); conditions: S. cerevisiae dse1pr::URA3 5-FOA growth, OD615, 2 d; at 10 µM; hits give high values; strain carries analog-sensitive mutant Cbk1 kinase
[7] = RAM signaling pathway blockade in yeast – S. cerevisiae, Pdr1DBD-CYC8 efflux-inhibited sensitized strain, primary screen (AID 1298);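 note: 0% = DMSO untreated cells without growth and 100% = 10 µM 1-NA-PP1 full growth; higher means more yeast growth rescued from 5-FOA killing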; conditions: S. cerevisiae cbk1-as DSE1-URA3 strain, 5-FOA growth OD615, 2 d; at 50 µM; hits give high values

| SMILES | growth inhibition [1] | growth inhibition [2] | viability increase [3] [%] | viability [4] [%] | viability [5] [%] | inhibition [6] [%] | RAM network inhibition [7] [%] |
| --- | --- | --- | --- | --- | --- | --- | --- |
| COC(=O)C(C)Sc1ccc2nnc(-c3cccc(F)c3)n2n1 (stereo not given) | 8.96% | 14.9% | -3.98 | 94.7 | 87.4 | 2.51 | 0.15 |
| Cc1onc(-c2c(F)cccc2Cl)c1C(=O)OCC(=O)Nc1c(C)n(C)n(-c2ccccc2)c1=O | -3.96% | -1.53% | -0.55 | 87.4 | 90.3 | 0.92 | 1.78 |
| N#CC1(c2ccccc2)CCCN1C(=O)c1ccco1 (stereo not given) | -3.57% | 3.69% | -1.54 | 104 | 101 | 2.25 | 3.1 |
| COc1cc(C)c(N(C(C)=O)c2ccccc2)c(C)c1 | -10.7% | -17.4% | -0.85 | 92.2 | 87.3 | 1.97 | 5.22 |
| CC1CCN(c2nc3ccccc3nc2C(C#N)S(=O)(=O)c2ccccc2)CC1 (stereo not given) | -32.5% | -14.6% | -2.55 | 91.4 | 95.1 | 1.22 | 4.37 |
| Cc1cc(C)nc(SCC(=O)NCc2ccco2)n1 | 3.65% | 6.47% | -5.58 | 70.6 | 78.4 | -0.38 | 2.1 |
| CCOc1cc(C(=O)NC(C)COC)cc(OCC)c1OCC (stereo not given) | -4.84% | -8.48% | -2.05 | 104 | 104 | 0.785 | 0.53 |
| Cc1cc(=O)oc2c(N)c(O)ccc12 | -4.57% | -11.6% | -4.95 | 101 | 98.5 | 0.53 | 1.88 |
| CS(=O)(=O)Nc1ccc2c3c(cccc13)CC2 | -15.4% | -15.1% | -1.25 | 97.7 | 90.1 | 1.14 | 7.52 |
| Cn1c(NC(=O)CCC2CCCCC2)cc(=O)n(C)c1=O | -1.97% | -10.8% | 2.29 | 92.9 | 83.6 | 0.52 | -1.2 |
| O=C1C2C3C=CC(CO)(O3)C2C(=O)N1c1ccccc1-c1ccccc1 (stereo not given) | 97.3% (active) | 100% (active) | -4.39 | 93.7 | 92 | 0.13 | -1.89 |
| O=C(CSc1ncccn1)NCCc1ccccc1 | -4.5% | 2.61% | -1.26 | 96 | 97.2 | 2.3 | 2.5 |
| COc1ccc(N(CC(=O)NCc2cccs2)S(=O)(=O)c2c(C)nn(C)c2C)cc1 | -2.88% | -15.2% | -3.49 | 88.6 | 86.9 | 0.535 | -0.27 |
| COc1ccc(-c2nc3n(n2)C(c2ccccc2Cl)C(C(N)=O)=C(C)N3)cc1 (stereo not given) | -14.2% | 0.71% | -0.48 | 96.9 | 96.2 | 1.66 | -1.36 |
| Cc1cc(SCC(=O)c2ccccc2)n2nc(C)nc2n1 | -12.2% | 0.305% | -6.79 | 89.8 | 87 | 2.91 | 2.67 |
| CCOC(=O)Cn1c(CN2CC(C)OC(C)C2)nc2c1c(=O)n(C)c(=O)n2C (stereo not given) | 3.12% | 8.5% | 0.25 | 95.2 | 95 | -0.31 | -1.12 |
| CC(=O)Oc1ccc(C(=O)Nc2nccs2)cc1 | -7.33% | -14.7% | -4.75 | 88.2 | 80.3 | 3.5 | 0.1 |
| COc1ccc(CCNC(=O)CN2CCOc3ccccc32)cc1OC | -23.7% | 13.9% | -6.27 | 100 | 96.8 | 0.49 | 1.27 |

| SMILES | growth inhibition [1] | growth inhibition [2] | viability increase [3] [%] | viability [4] [%] | viability [5] [%] | inhibition [6] [%] | RAM network inhibition [7] [%] |
| --- | --- | --- | --- | --- | --- | --- | --- |
| Cc1ccccc1Cn1c(CN2CCN(c3ccc(F)cc3)CC2)nc2c1c(=O)n(C)c(=O)n2C | -12.2% | -17.1% | -3.7 | 94.4 | 92.2 | 2.51 | 7.93 |
| Cc1onc(-c2ccccc2Cl)c1C(=O)OCn1nnc2ccccc2c1=O | -5.29% | -2.08% | -1.94 | 84.4 | 87.3 | 2.41 | 7.77 |
| COc1cc(NC(=O)CCCC(=O)OCC(F)(F)C(F)F)nc(OC)n1 | -5.42% | -21.7% | -0.22 | 102 | 98.9 | 1.37 | 0.92 |
| COc1ccc(CNC(=O)CS(=O)Cc2nc(-c3ccccc3C)oc2C)cc1 (stereo not given) | -3.65% | 10.4% | -0.34 | 96.7 | 101 | 0.275 | 1.98 |
| Cc1ccc(NS(=O)(=O)c2cc(C(=O)O)ccc2Cl)cc1 | -5.58% | -5.51% | -1.55 | 100 | 95.2 | 1.16 | 7.99 |
| COc1ccc(OC)c(C2CC(=O)N3CN(c4ccccc4)CSC3=C2C#N)c1 (stereo not given) | 0.46% | 26.8% | -4.09 | 96.2 | 94.5 | 1.09 | 0.06 |
| COCCn1c(SCC(=O)NCC2CCCO2)nc2c(c1=O)SC(C)C2 (stereo not given) | -7.14% | -0.265% | -0.65 | 110 | 109 | 1.19 | 3.08 |
| CCSc1nc2c(cnn2-c2ccc(C)c(C)c2)c(=O)[nH]1 | -2.47% | -2.05% | -1 | 98.8 | 94.2 | 1.42 | 7.85 |
| CCn1c(C(C)NC(=O)c2cccs2)nc2ccccc21 (stereo not given) | -1.68% | -9.03% | -1.68 | 103 | 91.9 | 1.33 | 6.3 |
| CCOC(=O)Cn1c(=O)oc2cc(S(=O)(=O)N3CCc4ccccc43)ccc21 | -6.21% | 1.04% | -1.01 | 91.8 | 93.8 | -0.605 | 2.93 |
| COC(=O)C1=CN(C)C=C(C(=O)OC)C1c1ccc(Cl)cc1Cl | -12.4% | -10.4% | -2.14 | 85.1 | 78.2 | 3.2 | 8.48 |
| CCOc1cc(C(=O)Nc2nnc(C)s2)cc(OCC)c1OCC | -0.31% | 0.555% | -4.22 | 108 | 97.7 | 0.43 | 0.63 |
| COc1ccc(Cl)cc1NC(=O)CSc1nnc(Cn2c(=O)sc3ccccc32)n1C | -8.82% | -14.1% | -2.64 | 96.6 | 95.6 | 4.87 | 7.45 |
| COc1ccc(CN2CCCC2C(=O)Nc2ccc(OC)c(OC)c2)cc1OC (stereo not given) | -5.96% | -5.92% | -2.8 | 102 | 97.3 | 0.71 | 0.26 |
| COc1ccc(-c2cn3c(C)c(C(=O)Nc4ccncc4)sc3n2)cc1 | -4.55% | -15.3% | -3.37 | 102 | 90.1 | 3.6 | 5.99 |
| CCOc1ccccc1C1CC(c2ccc(Cl)cc2)Nc2nc(N)nn21 (stereo not given) | 0.515% | 23% | 1.4 | 66.3 | 77.6 | -0.11 | 1.24 |
| COc1cc(-c2nc3cnccn3c2Nc2ccccc2)ccc1O | -7.8% | 0.535% | -5.59 | 47.8 | 44.7 | 2.43 | 0.41 |
